# Measurements: ChEMBL document CHEMBL4024768, “Discovery and Optimization of Thiazolidinyl and Pyrrolidinyl Derivatives as Inhaled PDE4 Inhibitors for Respiratory Diseases” (J Med Chem, 2017)
# Key:
# [1] = Inhibition of PDE4 in human U937 cell lysates assessed as residual cAMP after 2.5 mins by LANCE assay
# [2] = Inhibition of PDE4 in human PBMC assessed as reduction in LPS-induced TNFalpha release after 18 hrs by quantitative ELISA
# [3] = Protein binding in human plasma at 5 uM after 5 hrs by LC-MS/MS analysis; type: ADME, cell-free; settings: read-out: PPB (converted)
# [4] = Intrinsic clearance in human hepatocytes assessed per million cells at 1 uM measured after 90 mins by LC-MS/MS analysis; type: ADME, cell-based, Hepatocyte; settings: read-out: CLH
# Procedure, shortened: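 Compound at 1 μM with hepatocytes (1 million cells/mL) in Leibovitz L-15 at 37 °C, in duplicate. Sampled at 0, 10, 20, 30, 60 and 90 min, quenched with ice-cold acetonitrile, centrifuged, and unchanged compound measured by LC−MS/MS. Included 7-ethoxycoumarin and 7-hydroxycoumarin activity controls and cell-free medium controls.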
# [5] = Intrinsic clearance in human liver microsomes at 1 uM measured after 60 mins in presence NADPH by LC-MS/MS analysis; type: ADME, microsome; settings: read-out: CLH
# Procedure, shortened: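 Compound at 1 μM with human liver microsomes (0.8 mg protein/mL) in Dulbecco's buffer pH 7.4, 1 mM NADPH, 37 °C, in duplicate. Sampled at 0, 5, 10, 20, 30 and 60 min, quenched with ice-cold acetonitrile, and unchanged compound measured by LC−MS/MS. No-NADPH controls; midazolam (1 μM) as phase I control.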
# [6] = Metabolic stability in human plasma assessed as compound remaining at 1 uM measured after 60 mins in presence of NADPH by LC-MS/MS analysis; type: ADME, cell-free; settings: read-out: Stability
# [7] = Metabolic stability in human lung S9 fraction assessed as compound remaining at 1 uM measured after 60 mins in presence of NADPH by LC-MS/MS analysis; type: ADME; settings: read-out: Stability
# [8] = Apparent permeability across basolateral to apical side in human Caco2 cells at 10 uM after 2 hrs by LC-MS/MS analysis; type: ADME, cell-based; settings: Caco-2
# [9] = Apparent permeability across apical to basolateral side in human Caco2 cells at 10 uM after 2 hrs by LC-MS/MS analysis; type: ADME, cell-based; settings: Caco-2
Structure (SMILES),IC50 [1],IC50 [2],further results
O=C(c1ccccc1)c1ccsc1C(=O)O[C@@H](Cc1c(Cl)c[n+]([O-])cc1Cl)c1ccc(OC(F)F)c(OCC2CC2)c1,0.32 nM,,
COCCS(=O)(=O)N1CCC[C@H]1C(=O)O[C@@H](Cc1c(Cl)c[n+]([O-])cc1Cl)c1ccc(OC(F)F)c(OCC2CC2)c1 (relative stereo),0.0442 nM,0.31 nM,
O=C(O[C@@H](Cc1c(Cl)c[n+]([O-])cc1Cl)c1ccc(OC(F)F)c(OCC2CC2)c1)c1ccccc1S(=O)(=O)c1ccccc1,0.323 nM,,
O=C(O[C@@H](Cc1c(Cl)c[n+]([O-])cc1Cl)c1ccc(OC(F)F)c(OCC2CC2)c1)[C@H]1CCCN1S(=O)(=O)c1ccccc1,0.06 nM,0.34 nM,
O=C(O[C@@H](Cc1c(Cl)c[n+]([O-])cc1Cl)c1ccc(OC(F)F)c(OCC2CC2)c1)[C@@H]1CCCCN1S(=O)(=O)c1ccccc1 (relative stereo),0.094 nM,0.203 nM,
O=C(O[C@@H](Cc1c(Cl)c[n+]([O-])cc1Cl)c1ccc(OC(F)F)c(OCC2CC2)c1)c1cccn1S(=O)(=O)c1ccccc1,0.825 nM,,
CN(C)C(=O)c1cccc(S(=O)(=O)N2CCS[C@@H]2C(=O)O[C@H](Cc2c(Cl)c[n+]([O-])cc2Cl)c2ccc(OC(F)F)c(OCC3CC3)c2)c1,6.4 nM,,
COCCS(=O)(=O)N1CCS[C@H]1C(=O)O[C@@H](Cc1c(Cl)c[n+]([O-])cc1Cl)c1ccc(OC(F)F)c(OCC2CC2)c1 (relative stereo),0.043 nM,0.078 nM,
CN(C)C(=O)c1cccc(C(=O)N2CCS[C@H]2C(=O)O[C@@H](Cc2c(Cl)c[n+]([O-])cc2Cl)c2ccc(OC(F)F)c(OCC3CC3)c2)c1,,0.57 nM,
O=C(O[C@@H](Cc1c(Cl)c[n+]([O-])cc1Cl)c1ccc(OC(F)F)c(OCC2CC2)c1)[C@@H]1SCCN1S(=O)(=O)c1cccnc1 (relative stereo),0.061 nM,0.07 nM,
O=C(O[C@@H](Cc1c(Cl)c[n+]([O-])cc1Cl)c1ccc(OC(F)F)c(OCC2CC2)c1)[C@@H]1SCCN1S(=O)(=O)c1ccccc1 (relative stereo),0.176 nM,0.26 nM,

# More lines, main results first:
IC50 [1],IC50 [2],Structure (SMILES),further results
0.014 nM,0.032 nM,COc1cc([C@H](Cc2c(Cl)c[n+]([O-])cc2Cl)OC(=O)[C@@H]2SCCN2S(=O)(=O)c2cccc(C(=O)N(C)C)c2)ccc1OC(F)F (relative stereo),
0.0351 nM,0.042 nM,COc1ccc(S(=O)(=O)N2CCC[C@H]2C(=O)O[C@@H](Cc2c(Cl)c[n+]([O-])cc2Cl)c2ccc(OC(F)F)c(OCC3CC3)c2)cc1C(=O)N(C)C (relative stereo),"fraction unbound at 5 h, 5 µM [3]: 0.0032; hepatocyte CLint at 1 µM [4]: 56.7 µL/min/1e6 cells; microsomal CLint at 1 µM [5]: 365 µL/min/mg; remaining at 1 h, 1 µM [6]: 101%; remaining at 1 h, 1 µM [7]: 71.6%; Papp B→A at 2 h, 10 µM [8]: 12.5 ×10⁻⁶ cm/s; Papp A→B at 2 h, 10 µM [9]: 0.5 ×10⁻⁶ cm/s"
0.031 nM,0.12 nM,CN(C)C(=O)c1cccc(S(=O)(=O)N2CCC[C@@H](C(=O)O[C@@H](Cc3c(Cl)c[n+]([O-])cc3Cl)c3ccc(OC(F)F)c(OCC4CC4)c3)C2)c1 (relative stereo),
0.025 nM,0.03 nM,CNC(=O)c1cc(S(=O)(=O)N2CCS[C@H]2C(=O)O[C@@H](Cc2c(Cl)c[n+]([O-])cc2Cl)c2ccc(OC(F)F)c(OCC3CC3)c2)cn1C (relative stereo),"fraction unbound at 5 h, 5 µM [3]: 0.0016; hepatocyte CLint at 1 µM [4]: 47.6 µL/min/1e6 cells; microsomal CLint at 1 µM [5]: 202 µL/min/mg; remaining at 1 h, 1 µM [6]: 100%; remaining at 1 h, 1 µM [7]: 63.5%; Papp B→A at 2 h, 10 µM [8]: 18.3 ×10⁻⁶ cm/s; Papp A→B at 2 h, 10 µM [9]: 1.26 ×10⁻⁶ cm/s"
0.02 nM,0.028 nM,Cn1cnc(S(=O)(=O)N2CCS[C@H]2C(=O)O[C@@H](Cc2c(Cl)c[n+]([O-])cc2Cl)c2ccc(OC(F)F)c(OCC3CC3)c2)c1,"fraction unbound at 5 h, 5 µM [3]: 0.015; hepatocyte CLint at 1 µM [4]: 66.9 µL/min/1e6 cells; microsomal CLint at 1 µM [5]: 281 µL/min/mg; remaining at 1 h, 1 µM [6]: 101%; remaining at 1 h, 1 µM [7]: 77.7%; Papp B→A at 2 h, 10 µM [8]: 3.95 ×10⁻⁶ cm/s; Papp A→B at 2 h, 10 µM [9]: 0.22 ×10⁻⁶ cm/s"
